The source made the active and inactive calls. No cut-off for these calls is given here.
Tests used:
[1] = tested on: Rattus norvegicus; test: Median Effective dose was evaluated by Subcutaneous pentylenetetrazole seizure test in Rats by oral administration up to 800 mg/kg;d= no protection; format: functional, organism-based; parameters: dose 800 mg/kg
In short: (§1)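 Oral dosing in 30% PEG 400: phase IV in mice (0.01 mL/g), phase VI in Sprague-Dawley rats (0.004 mL/g). ED50/TD50 found as in phase II, at the stated time of peak effect. MES current 50 mA in mice, 150 mA in rats. PTZ sc 85 mg/kg in mice, 70 mg/kg in rats. Toxicity by rotorod in mice; positional sense, gait and stance in rats. PI = TD50/ED50.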

[2] = tested on: Mus musculus; test: Median Effective dose was evaluated by Maximal electroshock seizure (MES) test in mice by oral administration; format: functional
[3] = tested on: Rattus norvegicus; test: Time to peak effect in Rats was evaluated by Maximal electroshock seizure (MES) test in hours by oral administration; format: functional; in short: as §1
[4] = species on record: Mus musculus; test: Time to peak activity was evaluated by Maximal electroshock seizure test in hours; format: functional
[5] = tested on: Mus musculus; test: Median lethal dose was evaluated by mortality after 24 hr through ip injection administration; format: functional
In short: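 Mice were dosed ip in 30% PEG 400. Mortality was scored 24 h after injection in groups of eight. The 24-h LD₅₀ was derived as for the ED₅₀/TD₅₀, with 95% confidence intervals.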

[6] = tested on: Rattus norvegicus; test: Median Effective dose was evaluated by Maximal electroshock seizure (MES) test in Rats by oral administration; format: functional
[7] = species on record: Mus musculus; test: Median hypnotic dose was evaluated by loss of righting reflex; format: functional
[8] = tested on: Rattus norvegicus; test: Time to peak effect in Rats was evaluated by Subcutaneous pentylenetetrazole seizure test in hours by oral administration; format: functional; in short: as §1
[9] = tested on: Mus musculus; test: Inhibition of seizures induced in mice by a convulsant dose of up to 100 mg/kg; format: functional, organism-based; parameters: dose 100 mg/kg
In short: (§2)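 Convulsant (bicuculline, picrotoxin, strychnine or PTZ) given at CD97 as a 0.5% solution. Observed 30 min (45 min for picrotoxin). PI uses ip mouse TD50.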

[10] = tested on: Mus musculus; test: Time to peak effect in mice was evaluated by Maximal electroshock seizure (MES) test in hours by oral administration; format: functional; in short: as §1
[11] = tested on: Mus musculus; test: Median effective dose was evaluated by subcutaneous pentylenetetrazole seizure test through up to 300 mg/kg; g=no protection up to 33 mg/kg; format: functional, organism-based
[12] = species on record: Mus musculus; test: Time to peak toxicity was evaluated by Maximal electroshock seizure test in hours; format: functional
[13] = tested on: Mus musculus; test: Median Effective dose was evaluated by Subcutaneous pentylenetetrazole seizure test in mice by oral administration; c=No protection up to 300 mg/kg; format: functional, organism-based; parameters: dose 300 mg/kg; in short: as §1
[14] = tested on: Mus musculus; test: Inhibition of seizures induced in mice by a convulsant dose of strychnine through ip administration; f=No protection up to 100 mg/kg; format: functional, organism-based; parameters: dose 100 mg/kg; in short: as §2
[15] = tested on: Mus musculus; test: Time to peak effect in mice was evaluated by Neurologic toxicity (rotarod test) in hours by oral administration; format: functional
In short: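 Oral dosing in mice in 30% PEG 400 (0.01 mL/g). Neurologic deficit was scored by the rotorod ataxia test, and the time of peak effect was given in hours.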

[16] = tested on: Mus musculus; test: […] was evaluated by Neurologic toxicity (rotarod test) in mice by oral administration; format: functional; in short: as §1
[17] = tested on: Mus musculus; test: Inhibition of picrotoxin-induced seizures in mice by ip administration at 55-100 mg/kg (g= Maximum 62.5% protection); format: functional, organism-based
In short: (§3)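 Phase V differentiation in mice: test drug given ip at time of peak therapeutic effect, then the CD₉₇ of each convulsant (picrotoxin, bicuculline, strychnine) given ip as a 0.5% solution; observation 30 min for bicuculline and strychnine, 45 min for picrotoxin. Drug in 30% PEG 400, 0.01 mL/g. ED₅₀ with 95% confidence intervals from ≥3 points in the 10-90% protection range, groups of 6-12 mice.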

[18] = tested on: Mus musculus; test: Time to peak effect in mice was evaluated by Subcutaneous pentylenetetrazole seizure test in hours by oral administration; format: functional; in short: as §1
[19] = tested on: Rattus norvegicus; test: Time to peak effect in Rats was evaluated by Neurologic toxicity (rotarod test) in hours by oral administration; format: functional
[20] = tested on: Rattus norvegicus; test: […] was evaluated by […] by oral administration up to 3000 mg/kg; format: functional, organism-based; parameters: dose 3000 mg/kg
[21] = tested on: Mus musculus; test: Anti-seizure activity was evaluated by Neurologic toxicity (rotarod test) at dose 600 mg/kg after 4.0 hours; + denotes neurotoxicity; format: functional, organism-based; parameters: dose 600 mg/kg
In short: (§4)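 Phase I neurotoxicity in mice by rotorod ataxia test. Compound given ip at 30, 100, 300 or 600 mg/kg in 30% PEG 400, read 0.5 h and 4 h after. Scored ++++ to + for toxicity at 30 to 600 mg/kg; - means no toxicity.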

[22] = tested on: Mus musculus; test: Anti-seizure activity was evaluated by Subcutaneous pentylenetetrazole seizure test at dose 100 mg/kg after 4.0 hours; +++ denotes antiseizure activity; format: functional, organism-based; parameters: dose 100 mg/kg
In short: (§5)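 Phase I screen in mice: ip dosing at 30, 100, 300 and 600 mg/kg in 30% PEG 400, read 0.5 h and 4 h after. Pentylenetetrazol given sc at CD97 (85 mg/kg). Protection means no clonic spasm of at least 5 s over 30 min. Scored ++++ to + for 30 to 600 mg/kg.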

[23] = tested on: Mus musculus; test: Anti-seizure activity was evaluated by Neurologic toxicity (rotarod test) at dose 600 mg/kg after 0.5 hours; + denotes neurotoxicity; format: functional, organism-based; parameters: dose 600 mg/kg; in short: as §4
[24] = species on record: Rattus norvegicus; test: Protective index (TD50/ED50) was determined against scMet induced seizure in rat.; format: functional
In short: as §1, with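 “rats.” for “rats. PTZ sc 85 mg/kg in mice, 70 mg/kg in rats.”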

[25] = tested on: Mus musculus; test: Median toxic dose was evaluated by […] through intraperitoneal administration; format: functional
[26] = tested on: Mus musculus; test: Anti-seizure activity was evaluated by Maximal electroshock seizure (MES) test at dose 100 mg/kg after 0.5 hours; +++ denotes antiseizure activity; format: functional, organism-based; parameters: dose 100 mg/kg
In short: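 Phase I screen in mice: ip injection at 30, 100, 300 and 600 mg/kg in 30% PEG 400 (0.01 mL/g). Test run 0.5 h and 4 h after dosing. 60-Hz AC, 50 mA, via corneal electrodes for 0.2 s. Protection means abolition of hind-leg tonic extension. Scored ++++ to + for activity at 30 to 600 mg/kg.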

[27] = tested on: Mus musculus; test: Median effective dose was evaluated by subcutaneous pentylenetetrazole seizure test through intraperitoneal administration; format: functional
In short: (§6)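 Phase II in mice, ip dosing in 30% PEG 400. Groups of 6-12 mice per dose until at least three points fall in 10-90% protection. […] MES: 50 mA, 0.2 s corneal. scMet: pentylenetetrazol 85 mg/kg sc.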

[28] = tested on: Mus musculus; test: Anti-seizure activity was evaluated by Subcutaneous pentylenetetrazole seizure test at dose 600 mg/kg after 0.5 hours; + denotes neurotoxicity; format: functional, organism-based; parameters: dose 600 mg/kg; in short: as §5
[29] = species on record: Rattus norvegicus; test: Protective index (TD50/ED50) was determined against MES induced seizure in rat.; format: functional
In short: as §1, with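 “rats.” for “rats. PTZ sc 85 mg/kg in mice, 70 mg/kg in rats.”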

[30] = tested on: Mus musculus; test: Median effective dose was evaluated by Maximal electroshock seizure test through intraperitoneal administration; format: functional; details: ip; in short: as §6
[31] = tested on: Mus musculus; test: Anti-seizure activity was evaluated by Subcutaneous pentylenetetrazole seizure test at dose 300 mg/kg after 4.0 hours; ++ denotes antiseizure activity; format: functional, organism-based; parameters: dose 300 mg/kg; in short: as §5
[32] = tested on: Mus musculus; test: Anti-seizure activity was evaluated by Subcutaneous pentylenetetrazole seizure test at dose 100 mg/kg after 0.5 hours; +++ denotes antiseizure activity; format: functional, organism-based; parameters: dose 100 mg/kg; in short: as §5
[33] = tested on: Mus musculus; test: Anti-seizure activity was evaluated by Neurologic toxicity (rotarod test) at dose 300 mg/kg after 0.5 hours; ++ denotes antiseizure activity; format: functional, organism-based; parameters: dose 300 mg/kg; in short: as §4
[34] = tested on: Mus musculus; test: Inhibition of seizures induced in mice by a convulsant dose of bicuculline through ip administration; format: functional; in short: as §3
[35] = tested on: Mus musculus; test: Inhibition of seizures induced in mice by a convulsant dose of strychnine through ip administration; format: functional; in short: as §3
[36] = tested on: Rattus norvegicus; test: Median Effective dose was evaluated by Subcutaneous pentylenetetrazole seizure test in Rats by oral administration; format: functional
[37] = tested on: Mus musculus; test: Inhibition of picrotoxin-induced seizures in mice by ip administration; format: functional; in short: as §3
[38] = tested on: Rattus norvegicus; test: […] was evaluated by Neurologic toxicity (rotarod test) in Rats by oral administration; format: functional
[39] = tested on: Mus musculus; test: Median Effective dose was evaluated by Subcutaneous pentylenetetrazole seizure test in mice by oral administration; format: functional

In the case of `O=C1NC(=O)C(c2ccccc2)(c2ccccc2)N1` [PHENYTOIN], the ED50 [1] is reported as “inactive”, the ED50 [2] is reported as 9 mg/kg and the TPE [3] is reported as 4 h. The TPE [4] was 2, the LD50 [5] was 230 mg/kg and the ED50 [6] was 30 mg/kg. The HD50 [7] was 178 mg/kg, the TPE [8] was 4 h and the ED50 [9] was “inactive”. For the same compound, the TPE [10] was 2 h, the ED50 [11] was “inactive” and the TPE [12] was 2. For the same compound, the ED50 [13] was “inactive”, the ED50 [14] was “inactive” and the TPE [15] was 2 h. For the same compound, the TD50 [16] was 87 mg/kg, the ED50 [17] was “Active” and the TPE [18] was 2 h. The TPE [19] was 0.5 h and the TD50 [20] was “inactive”.

With `O=C(Cc1ccc(Br)cc1)NS(=O)(=O)C(F)(F)F` the TPE [4] was 4, the Activity [21] was “Antiseizure activity” and the Activity [22] was “Antiseizure activity”. For the same compound, the Activity [23] was “Antiseizure activity”, the PI [24] was 5.3 and the TD50 [25] was 291 mg/kg. The Activity [26] was “Antiseizure activity”, the ED50 [27] was 55 mg/kg and the TPE [12] was 2. For the same compound, the Activity [28] was “Antiseizure activity”, the PI [29] was 13 and the ED50 [30] was 23 mg/kg.

`O=C(Cc1cccc(Cl)c1)NS(=O)(=O)C(F)(F)F` was tested, and the TPE [4] was 2, the Activity [21] was “Antiseizure activity” and the PI [24] was 7.2. The TD50 [25] was 249 mg/kg, the Activity [26] was “Antiseizure activity” and the ED50 [27] was 35 mg/kg. The TPE [12] was 0.5, the Activity [31] was “Antiseizure activity” and the PI [29] was 37. For the same compound, the ED50 [30] was 6.8 mg/kg, the Activity [32] was “Antiseizure activity” and the Activity [33] was “Antiseizure activity”.

For `CCC1(c2ccccc2)C(=O)NC(=O)NC1=O` [PHENOBARBITAL], the ED50 [2] was 20 mg/kg, the TPE [3] was 5 h and the TPE [4] was 1. For the same compound, the LD50 [5] was 265 mg/kg, the ED50 [6] was 9.1 mg/kg and the HD50 [7] was 135 mg/kg. It also gave an ED50 [34] of 38 mg/kg, a TPE [8] of 5 h and an ED50 [35] of 28 mg/kg. The TD50 [25] was 69 mg/kg, the TPE [10] was 2 h and the ED50 [27] was 13 mg/kg. The TPE [12] was 0.5, the TPE [15] was 2 h and the TPE [18] was 2 h. It also gave an ED50 [36] of 12 mg/kg, a TPE [19] of 0.5 h and an ED50 [37] of 95 mg/kg. It also gave a TD50 [38] of 61 mg/kg, an ED50 [39] of 13 mg/kg and an ED50 [30] of 22 mg/kg.
